Data reported in ChEMBL document CHEMBL1123901, “Inhibition of delayed hypersensitivity reactions by cinnamyl 1-thioglycosides” (J Med Chem, 1987).

Legend:
Format in all cases: functional
Cavia porcellus [1] = species: Cavia porcellus; test: Effect on guinea pig T cell proliferation was tested by measuring the incorporation of [3H]-thymidine uptake at the concentration of 0 uM
Summary of the method: (§1)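 Strain 2 female guinea pigs were immunized with 100 μg OVA in CFA split over the footpads. At day 14 they received mineral oil ip, and the exudate was collected 4 days later. T cells were enriched on nylon wool. 2×10^5 cells per well were cultured with 10% irradiated (2100 rads) exudate cells, OVA (10 μg/mL) and compound, for 72 h at 37 °C in 5% CO2. [3H]thymidine (1 μCi) was added 18-24 h before harvest. Triplicate wells; mean Δcpm ± SD.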

Cavia porcellus [2] = species: Cavia porcellus; test: Effect on guinea pig T cell proliferation was tested by measuring the incorporation of [3H]thymidine uptake at the concentration of 750 uM; summary of the method: as §1
Cavia porcellus [3] = species: Cavia porcellus; test: Effect on guinea pig T cell proliferation was tested by measuring the incorporation of [3H]thymidine uptake at the concentration of 1000 uM; summary of the method: as §1
Cavia porcellus [4] = species: Cavia porcellus; test: Effect on guinea pig T cell proliferation was tested by measuring the incorporation of [3H]thymidine uptake at the concentration of 500 uM; summary of the method: as §1
Cavia porcellus [5] = species: Cavia porcellus; test: Effect on guinea pig T cell proliferation was tested by measuring the incorporation of [3H]-thymidine uptake at the concentration of 100 uM; summary of the method: as §1
Cavia porcellus [6] = species: Cavia porcellus; test: Effect on guinea pig T cell proliferation was tested by measuring the incorporation of [3H]thymidine uptake at the concentration of 250 uM; summary of the method: as §1
Cavia porcellus [7] = species: Cavia porcellus; test: Effect on guinea pig T cell proliferation was tested by measuring the incorporation of [3H]thymidine uptake at the concentration of 10 uM; summary of the method: as §1
Cavia porcellus [8] = species: Cavia porcellus; test: [3H]-Thymidine uptake was determined by liquid scintillation spectroscopy in compound 2 pretreated Macrophages plus OVA (ug/mL) pretreated with 500 uM 2 at 37 degree C for 18 h
Summary of the method: (§2)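 Guinea pig PELs and irradiated (2100 rads) exudate macrophages were each preincubated with compound (1 mM or 500 μM, depending on agent) for 18 h at 37 °C, then washed. Macrophages were pulsed with OVA 100 μg/mL for 1 h at 37 °C and washed. Cells were viability-adjusted by trypan blue and mixed, with or without OVA 10 μg/mL. Culture ran 72 h at 37 °C with [3H]thymidine read by scintillation, as mean Δcpm × 10^-3.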

Cavia porcellus [9] = species: Cavia porcellus; test: [3H]thymidine uptake was determined by liquid scintillation spectroscopy in OVA pulsed Macrophages pretreated with 500 uM 2 at 37 degree C for 18 h; summary of the method: as §2
Mus musculus [10] = test: Percent reduction in mice after intraperitoneal administration 3 mg/kg
Summary of the method: (§3)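 DTH in A/J female mice (20-23 g): cyclophosphamide 200 mg/kg sc, then iv sensitization with 10^8 washed SRBC 3 days later. On day 6 after sensitization, one hind footpad challenged with 10^8 SRBC in 20 μL, the other given saline. Dosing ip or po to overnight-fasted mice 20 min before challenge. Swelling read at 24 and 48 h as antigen minus saline footpad (mm × 10), by constant-pressure caliper.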

Cavia porcellus [11] = species: Cavia porcellus; test: Inhibitory activity against [3H]thymidine uptake by cinnamyl 1-thioglycosides using guinea pig T cell proliferation assay
Mus musculus [12] = test: Percent reduction in mice after intraperitoneal administration 10 mg/kg; summary of the method: as §3
Cavia porcellus [13] = species: Cavia porcellus; test: [3H]thymidine uptake was determined by liquid scintillation spectroscopy in Macrophages pretreated with 500 uM 2 at 37 degree C for 18 h; summary of the method: as §2
Cavia porcellus [14] = species: Cavia porcellus; test: [3H]thymidine uptake was determined by liquid scintillation spectroscopy in compound 2 treated Macrophages; summary of the method: as §2
Mus musculus [15] = test: Percent reduction in mice after oral administration 3 mg/kg; summary of the method: as §3
Cavia porcellus [16] = species: Cavia porcellus; test: [3H]thymidine uptake was determined by liquid scintillation spectroscopy in 3 treated Macrophages plus OVA (10 ug/mL); summary of the method: as §2
Cavia porcellus [17] = species: Cavia porcellus; test: [3H]thymidine uptake was determined by liquid scintillation spectroscopy in compound 2 treated Macrophages pretreated with 500 uM 2 at 37 degree C for 18 h; summary of the method: as §2
Mus musculus [18] = test: Compound was administered intraperitoneally to mice before increase in foot-pad thickness at a dose of 30 mg/kg; details: route intraperitoneal; summary of the method: as §3
Mus musculus [19] = test: Compound was administered intraperitoneally to mice before increase in foot-pad thickness at a dose of 10 mg/kg; details: route intraperitoneal; summary of the method: as §3
Mus musculus [20] = test: Percent reduction in mice after oral administration 10 mg/kg; summary of the method: as §3
Cavia porcellus [21] = species: Cavia porcellus; test: [3H]-Thymidine uptake was determined by liquid scintillation spectroscopy in ovalbumin (OVA) pulsed compound 2 treated Macrophages; summary of the method: as §2
Mus musculus [22] = test: Compound was administered intraperitoneally to mice before increase in foot-pad thickness at a dose of 3 mg/kg; details: route intraperitoneal; summary of the method: as §3
Mus musculus [23] = test: Percent reduction in mice after oral administration of 30 mg/kg; summary of the method: as §3
Cavia porcellus [24] = species: Cavia porcellus; test: [3H]thymidine uptake was determined by liquid scintillation spectroscopy in ovalbumin pulsed Macrophages
Summary of the method: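 Pretreatment protocol. Strain 2 female guinea pigs immunized with OVA in CFA (100 μg OVA; 0.1 mL/foot); mineral oil given ip at day 14, peritoneal exudate collected 4 days later. Nylon-wool-enriched T cells (PELs) and irradiated (2100 rads) exudate macrophages each incubated with sugar derivative 18 h at 37 °C, then washed. Macrophages pulsed with OVA 100 μg/mL for 1 h at 37 °C and washed. Viability adjusted by trypan blue; populations mixed and cultured 72 h at 37 °C. [3H]thymidine (1 μCi) added 18-24 h before harvest; read by liquid scintillation as mean Δcpm ×10^-3.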

Cavia porcellus [25] = species: Cavia porcellus; test: [3H]thymidine uptake was determined by liquid scintillation spectroscopy in 2 pretreated OVA pulsed Macrophages plus OVA (10 ug/mL) pretreated with 500 uM 2 at 37 degree C for 18 h; summary of the method: as §2
Cavia porcellus [26] = species: Cavia porcellus; test: [3H]-Thymidine uptake was determined by liquid scintillation spectroscopy in OVA pulsed compound 2 pretreated Macrophages pretreated with 500 uM 2 at 37 degree C for 18 h; summary of the method: as §2
Mus musculus [27] = test: Compound was administered orally to mice before increase in foot-pad thickness at a dose of 30 mg/kg; details: route oral; summary of the method: as §3
Mus musculus [28] = test: Compound was administered orally to mice before increase in foot-pad thickness at a dose of 10 mg/kg; details: route oral; summary of the method: as §3
Mus musculus [29] = test: Compound was administered orally to mice before increase in foot-pad thickness at a dose of 3 mg/kg; details: route oral; summary of the method: as §3
Cavia porcellus [30] = species: Cavia porcellus; test: [3H]thymidine uptake was determined by liquid scintillation spectroscopy in Macrophages; summary of the method: as §2
Cavia porcellus [31] = species: Cavia porcellus; test: [3H]thymidine uptake was determined by liquid scintillation spectroscopy in compound 2 pretreated OVA pulsed Macrophages plus OVA (10 ug/mL); summary of the method: as §2
Mus musculus [32] = test: Percent reduction in mice after intraperitoneal administration of 30 mg/kg; summary of the method: as §3
Cavia porcellus [33] = species: Cavia porcellus; test: Inhibitory activity against [3H]thymidine uptake by cinnamyl 1-thioglycosides in guinea pig T cell proliferation; details: Cavia porcellus, T-cell, 72 h; summary of the method: as §1

CCCC(=O)NCC1OC(SC/C=C/c2ccccc2)C(O)C(O)C1O (configuration not stated)
Activity (Cavia porcellus [1]): 85.8 Δcpm x10e-3
Activity (Cavia porcellus [2]): 0 Δcpm x 10^-3
Activity (Cavia porcellus [3]): 0.07 Δcpm x10e-3
Activity (Cavia porcellus [4]): 0 Δcpm x10e-3
Activity (Cavia porcellus [5]): 45 Δcpm x10e-3
Activity (Cavia porcellus [6]): 1.73 Δcpm x10e-3
Activity (Cavia porcellus [7]): 68.4 Δcpm x10e-3

OCC1OC(SC/C=C/c2ccccc2)C(O)C(O)C1O (stereo in doubt; 2)
Delta cpm x10e-3 (Cavia porcellus [8]): 8.7
Activity (Cavia porcellus [1]): 82.4 Δcpm x10e-3
Delta cpm x10e-3 (Cavia porcellus [9]): 30.35
Activity (Cavia porcellus [2]): 0 Δcpm x 10^-3
Reduction (Mus musculus [10]): 0%
IC50 (Cavia porcellus [11]): 198 µM
Reduction (Mus musculus [12]): 56%
Delta cpm x10e-3 (Cavia porcellus [13]): 1.16
Delta cpm x10e-3 (Cavia porcellus [14]): 1.89
Reduction (Mus musculus [15]): 27%
Activity (Cavia porcellus [3]): 0.18 Δcpm x10e-3
Delta cpm x10e-3 (Cavia porcellus [16]): 14.5
Activity (Cavia porcellus [4]): 0.04 Δcpm x10e-3
Delta cpm x10e-3 (Cavia porcellus [17]): 1.07
Activity (Cavia porcellus [5]): 63.6 Δcpm x10e-3
Activity (Mus musculus [18]): 2.07 mm x10
Activity (Mus musculus [19]): 2.46 mm x10
Reduction (Mus musculus [20]): 30%
Delta cpm x10e-3 (Cavia porcellus [21]): 27.8
Activity (Mus musculus [22]): 7.3 mm x10
Reduction (Mus musculus [23]): 30%
Delta cpm x10e-3 (Cavia porcellus [24]): 41.36
Delta cpm x10e-3 (Cavia porcellus [25]): 12.06
Delta cpm x10e-3 (Cavia porcellus [26]): 14.2
Activity (Mus musculus [27]): 0.82 mm x10
Activity (Mus musculus [28]): 0.82 mm x10
Activity (Cavia porcellus [6]): 17.6 Δcpm x10e-3
Activity (Mus musculus [29]): 0.85 mm x10
Delta cpm x10e-3 (Cavia porcellus [30]): 1.31
Delta cpm x10e-3 (Cavia porcellus [31]): 18.94
Activity (Cavia porcellus [7]): 95.9 Δcpm x10e-3
Reduction (Mus musculus [32]): 63%

OCC1OC(SC/C=C/c2ccccc2)C(O)C(O)C1O (stereo in doubt; 3)
Activity (Cavia porcellus [1]): 80.3 Δcpm x10e-3
Activity (Cavia porcellus [2]): 38.4 Δcpm x 10^-3
Activity (Cavia porcellus [3]): 42 Δcpm x10e-3
Activity (Cavia porcellus [4]): 62.7 Δcpm x10e-3
Activity (Cavia porcellus [5]): 66.7 Δcpm x10e-3
Activity (Cavia porcellus [6]): 67.8 Δcpm x10e-3
Activity (Cavia porcellus [7]): 75.3 Δcpm x10e-3
IC50 (Cavia porcellus [33]): 871 µM
